In ChEMBL document CHEMBL1255372 (2008):
In brackets after ≈: the same amount, converted by molar mass.

Experiments:
Format in all cases: functional
[1] = system: Klebsiella pneumoniae; assay: Antibacterial activity against Klebsiella pneumoniae isolate VA375 with blaKPC-3, qnrA1, blaTEM-1, blaSHV-11 genes by Etest method
[2] = system: Klebsiella pneumoniae; assay: Antibacterial activity against Klebsiella pneumoniae isolate VA367 with blaKPC-3, qnrB19, blaTEM-1, blaSHV-11, blaSHV-12, aac(6')-1b genes by Etest method
[3] = system: Escherichia coli; assay: Antibacterial activity against Escherichia coli J53 transconjugated with Klebsiella pneumoniae isolate VA375 containing qnrA1, blaTEM-1, blaSHV-11genes by Etest method
Method in brief: (§1)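 Test strains were E. coli J53 (rifampin-resistant recipient) transconjugants obtained by conjugation with the K. pneumoniae donor isolate. After overnight incubation, the donor–recipient mixture was plated on MacConkey agar containing ceftazidime (10 mg/liter) plus rifampin (100 mg/liter) to select transconjugants. Etest conditions are not described.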

[4] = system: Escherichia coli; assay: Antibacterial activity against Escherichia coli J53 transconjugated with Klebsiella pneumoniae isolate VA375 containing qnrA1, blaTEM-1, blaSHV-11genes by CLSI method
[5] = system: Escherichia coli; assay: Antibacterial activity against Escherichia coli J53 transconjugated with Klebsiella pneumoniae isolate VA367 containing blaKPC-3, qnrB19, blaTEM-1, blaSHV-11, aac(6')-1b genes by CLSI method
[6] = system: Escherichia coli; assay: Antibacterial activity against Escherichia coli J53 by CLSI method
[7] = system: Klebsiella pneumoniae; assay: Antibacterial activity against Klebsiella pneumoniae isolate VA367 with blaKPC-3, qnrB19, blaTEM-1, blaSHV-11, blaSHV-12, aac(6')-1b genes by CLSI method
[8] = system: Escherichia coli; assay: Antibacterial activity against Escherichia coli J53 by Etest method
[9] = system: Escherichia coli; assay: Antibacterial activity against Escherichia coli J53 transconjugated with Klebsiella pneumoniae isolate VA367 containing blaKPC-3, qnrB19, blaTEM-1, blaSHV-11, aac(6')-1b genes by Etest method; method in brief: as §1
[10] = system: Klebsiella pneumoniae; assay: Antibacterial activity against Klebsiella pneumoniae isolate VA375 with blaKPC-3, qnrA1, blaTEM-1, blaSHV-11 genes by CLSI method

Compound	MIC [1] [µg/mL]	MIC [2] [µg/mL]	MIC [3] [µg/mL]	MIC [4] [µg/mL]	MIC [5] [µg/mL]	MIC [6] [µg/mL]	MIC [7] [µg/mL]	MIC [8] [µg/mL]	MIC [9] [µg/mL]	MIC [10] [µg/mL]
O=C(O)c1cn(C2CC2)c2cc(N3CCNCC3)c(F)cc2c1=O [CIPROFLOXACIN]	0.75 (≈ 2.26 µM)	≥ 32								
C[C@@H](O)[C@H]1C(=O)N2C(C(=O)O)=C(S[C@@H]3CN[C@H](C(=O)N(C)C)C3)[C@H](C)[C@H]12 [MEROPENEM]	4 (≈ 10.4 µM)	8 (≈ 20.9 µM)	0.38 (≈ 0.991 µM)	≤ 0.25	1 (≈ 2.61 µM)	≤ 0.25	2 (≈ 5.22 µM)	0.047 (≈ 0.123 µM)	4 (≈ 10.4 µM)	1 (≈ 2.61 µM)
GENTAMICIN				4	< 1	< 1	4			> 16
CO/N=C(\C(=O)N[C@@H]1C(=O)N2C(C(=O)O)=C(COC(N)=O)CS[C@H]12)c1ccco1 [CEFUROXIME]				≥ 64	≥ 64	16 (≈ 37.7 µM)	≥ 64			≥ 64
O=C1CN(/N=C/c2ccc([N+](=O)[O-])o2)C(=O)N1 [NITROFURANTOIN]				≤ 16	≤ 16	≤ 16	≥ 512			64 (≈ 269 µM)
CN(C)c1cc(NC(=O)CNC(C)(C)C)c(O)c2c1C[C@H]1C[C@H]3[C@H](N(C)C)C(O)=C(C(N)=O)C(=O)[C@@]3(O)C(O)=C1C2=O [TIGECYCLINE]	1.5 (≈ 2.56 µM)		0.5 (≈ 0.854 µM)					0.5 (≈ 0.854 µM)	0.5 (≈ 0.854 µM)	
CO/N=C(\C(=O)N[C@@H]1C(=O)N2C(C(=O)O)=C(CSc3nc(=O)c(O)nn3C)CS[C@H]12)c1csc(N)n1 [CEFTRIAXONE]				8 (≈ 14.4 µM)	8 (≈ 14.4 µM)	≤ 1	≥ 64			32 (≈ 57.7 µM)
C[C@H]1COc2c(N3CCN(C)CC3)c(F)cc3c(=O)c(C(=O)O)cn1c23.C[C@H]1COc2c(N3CCN(C)CC3)c(F)cc3c(=O)c(C(=O)O)cn1c23.O [LEVOFLOXACIN]	0.75	≥ 32	1.5			≤ 0.25	≥ 8	0.25	0.75	
CCN1CCN(C(=O)N[C@@H](C(=O)N[C@@H]2C(=O)N3[C@@H]2SC(C)(C)[C@@H]3C(=O)O)c2ccccc2)C(=O)C1=O [PIPERACILLIN]				≥ 128	≥ 128	≤ 4	≥ 128			≥ 128
C[C@@H](O)[C@H]1C(=O)N2C(C(=O)O)=C(SCCNC=N)C[C@H]12 [IMIPENEM ANHYDROUS]	8 (≈ 26.7 µM)	16 (≈ 53.4 µM)	0.38 (≈ 1.27 µM)	≤ 1	4 (≈ 13.4 µM)	≤ 1	2 (≈ 6.68 µM)		4 (≈ 13.4 µM)	2 (≈ 6.68 µM)
CC(C)(O/N=C(\C(=O)N[C@@H]1C(=O)N2C(C(=O)[O-])=C(C[n+]3ccccc3)CS[C@H]12)c1csc(N)n1)C(=O)O [CEFTAZIDIME]				≥ 64	32 (≈ 58.5 µM)	≤ 1	≥ 64			≥ 64
C[C@@H](O)[C@H]1C(=O)N2C(C(=O)O)=C(S[C@@H]3CN[C@H](C(=O)Nc4cccc(C(=O)O)c4)C3)[C@H](C)[C@H]12	8 (≈ 16.8 µM)	16 (≈ 33.6 µM)	0.125 (≈ 0.263 µM)					0.023 (≈ 0.0484 µM)	2 (≈ 4.21 µM)	
COLISTIN	1		0.38					0.38	0.38	
NC[C@H]1O[C@H](O[C@H]2[C@H](O)[C@@H](O[C@H]3O[C@H](CO)[C@@H](O)[C@H](N)[C@H]3O)[C@H](N)C[C@@H]2N)[C@H](N)C[C@@H]1O [TOBRAMYCIN]				4 (≈ 8.56 µM)	≥ 16	≤ 1	≥ 16			≥ 16
NCC[C@H](O)C(=O)N[C@@H]1C[C@H](N)[C@@H](O[C@H]2O[C@H](CN)[C@@H](O)[C@H](O)[C@H]2O)[C@H](O)[C@H]1O[C@H]1O[C@H](CO)[C@@H](O)[C@H](N)[C@H]1O [AMIKACIN]				≤ 2	16 (≈ 27.3 µM)	≤ 2	≥ 64			≤ 2
